pEC50: −log10 of the molar value. Like-named read-outs stand apart in the source and are kept apart here.
Legend:
S. typhimurium TA102 = details: TA102 +S9, 5 μg/plate
S. typhimurium TA100 = test: Ames test, strain TA100; format: cell-based, Salmonella typhimurium
S. typhimurium TA98 = test: Ames test, strain TA98; format: cell-based, Salmonella typhimurium
chicken embryo = test: Chicken embryonic assay; format: in vivo; details: egg injection, day 18
MCF-7 cells = test: MCF-7 cell proliferation assay; format: cell-based, human; details: for pEC50: Homo sapiens, MCF7
Method in brief: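 MCF-7 cells exposed to test compound or E2 at six concentrations from 10–12 to 10–7 M in EA-free medium. Proliferation read as MTT product absorbance at 570 nm. Three independent trials, each in triplicate. % RME2 = 100 × (OD test − OD VC)/(max OD E2 − OD VC). EC50 from curve fitting. EEF = EC50 of E2/EC50 of sample. One-way ANOVA with Dunnett's test versus E2 at each concentration.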

chicken fetal liver = test: TBARs level; format: in vivo; details: lower dose (0.05 mM: 45–50 μg/kg)
[1] = higher dose (0.5 mM: 450–500 μg/kg; E2 0.1 mM: 91 μg/kg)
[2] = lower dose (0.05 mM: 45–50 μg/kg; E2 0.01 mM: 9.1 μg/kg)

| SMILES | malformation rate (chicken embryo; [1]) [%] | number of dead chicken embryo (chicken embryo; [1]) | number of malformation chicken embryo (chicken embryo; [1]) | weights: embryo (chicken embryo; [1]) [g] | weights: heart (chicken embryo; [1]) [g] | weights: liver (chicken embryo; [1]) [g] | malformation rate (chicken embryo; [2]) [%] | mortality rate (chicken embryo; [2]) [%] | number of dead chicken embryo (chicken embryo; [2]) | number of malformation chicken embryo (chicken embryo; [2]) | weights: embryo (chicken embryo; [2]) [g] | weights: heart (chicken embryo; [2]) [g] | weights: liver (chicken embryo; [2]) [g] | pEC50 (MCF-7 cells) | also measured |
| --- | --- | --- | --- | --- | --- | --- | --- | --- | --- | --- | --- | --- | --- | --- | --- |
| Nc1ccc2cc3ccccc3cc2c1 [2-AA, reference compound] |  |  |  |  |  |  |  |  |  |  |  |  |  |  | number of revertants/plate (M ± SD), positive control (S. typhimurium TA102; control set of luteolin and apigenin): 997 ± 35 ^e^** revertants/plate; number of revertants/plate (M ± SD), positive control (S. typhimurium TA102; control set of quercetin and genistein): 757 ± 35 ^e^** revertants/plate; number of revertants/plate (M ± SD), positive control (S. typhimurium TA100; TA100 +S9, 5 μg/plate, control set of luteolin and apigenin): 941 ± 56 ^e^** revertants/plate; number of revertants/plate (M ± SD), positive control (S. typhimurium TA100; TA100 +S9, 5 μg/plate, control set of quercetin and genistein): 845 ± 45 ^e^** revertants/plate; number of revertants/plate (M ± SD), positive control (S. typhimurium TA98; TA98 +S9, 5 μg/plate, control set of luteolin and apigenin): 846 ± 47 ^e^** revertants/plate; number of revertants/plate (M ± SD), positive control (S. typhimurium TA98; TA98 +S9, 5 μg/plate, control set of quercetin and genistein): 806 ± 25 ^e^** revertants/plate |
| O=[N+]([O-])c1ccc2c(c1)Cc1ccccc1-2 [2-NF, reference compound] |  |  |  |  |  |  |  |  |  |  |  |  |  |  | number of revertants/plate (M ± SD), positive control (S. typhimurium TA98; TA98 -S9, 1 μg/plate, control set of luteolin and apigenin): 723 ± 64 ^c^** revertants/plate; number of revertants/plate (M ± SD), positive control (S. typhimurium TA98; TA98 -S9, 1 μg/plate, control set of quercetin and genistein): 634 ± 16 ^c^** revertants/plate |
| C[C@]12CC[C@@H]3c4ccc(O)cc4CC[C@H]3[C@@H]1CC[C@@H]2O [E2, 17β-estradiol, reference compound] | 0.0 | 6 | 0 | 22.89 ± 0.87 | 0.18 ± 0.01 | 0.47 ± 0.07 | 0.0 | 31.8 | 7 | 0 | 20.24 ± 3.53 | 0.18 ± 0.03 | 0.54 ± 0.01 | 11.00 | LSI (liver somatic index) (chicken embryo; [1]): 2.06 ± 0.38%; REEW (ratio of embryo to egg weight) (chicken embryo; [1]): 0.38 ± 0.021; mortality rate (chicken embryo; [1]): 33.3%; LSI (liver somatic index) (chicken embryo; [2]): 2.18 ± 0.01%; REEW (ratio of embryo to egg weight) (chicken embryo; [2]): 0.39 ± 0.001 |
| [N-]=[N+]=[N-].[Na+] [NaN3, reference compound] |  |  |  |  |  |  |  |  |  |  |  |  |  |  | number of revertants/plate (M ± SD), positive control (S. typhimurium TA100; TA100 -S9, 1 μg/plate, control set of luteolin and apigenin): 860 ± 52 ^d^** revertants/plate; number of revertants/plate (M ± SD), positive control (S. typhimurium TA100; TA100 -S9, 1 μg/plate, control set of quercetin and genistein): 743 ± 28 ^d^** revertants/plate |
| O=c1cc(-c2ccc(O)c(O)c2)oc2cc(O)cc(O)c12 [luteolin] | 11.11 | 7 | 1 | 20.70 ± 0.00 | 0.18 ± 0.05 | 0.49 ± 0.05 | 21.43 | 12.5 | 2 | 3 | 19.75 ± 0.75 | 0.19 ± 0.05 | 0.44 ± 0.05 | 8.08 | EEF (estradiol equivalent factor) (MCF-7 cells; EC50 of E2 divided by that of the test compound): 0.0012; max % RME2 (MCF-7 cells; highest % RME2 (relative maximum % E2) in test range 10^–12–10^–7 M): 26%; TBARs value (chicken fetal liver): 142.56 nmol/g |

Source: PMC8851455 (ACS Omega, 2022)
